From ChEMBL document CHEMBL1141538, “Carboxylic acid bioisosteres acylsulfonamides, acylsulfamides, and sulfonylureas as novel antagonists of the CXCR2 receptor” (Bioorg Med Chem Lett, 2008)

Legend:
[1] = target: T1, C-X-C chemokine receptor type 2 (Homo sapiens, UniProt P25025); experiment: Displacement of europium labeled-human IL8 from human cloned CXCR2 expressed in Sf9 membrane with Galphai3-beta-1-gamma-2 by DELFIA binding assay
T1 sequence (P25025 whole entry): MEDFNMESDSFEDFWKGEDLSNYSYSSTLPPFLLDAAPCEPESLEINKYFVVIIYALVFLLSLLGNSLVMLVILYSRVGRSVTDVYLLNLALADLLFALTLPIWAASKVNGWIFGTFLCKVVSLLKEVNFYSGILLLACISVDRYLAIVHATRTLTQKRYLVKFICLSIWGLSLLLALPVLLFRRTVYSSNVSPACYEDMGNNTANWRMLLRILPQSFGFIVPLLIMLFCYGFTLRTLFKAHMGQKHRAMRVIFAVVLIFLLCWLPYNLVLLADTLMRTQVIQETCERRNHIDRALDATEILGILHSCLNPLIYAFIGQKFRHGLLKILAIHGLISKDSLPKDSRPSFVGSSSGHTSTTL
Method in brief: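 Lysates (40 µg/mL) incubated in triplicate with 2 nM Eu-IL-8 and compound, 90 min at room temperature. Filtered and washed, enhancement solution added, time-resolved fluorescence read at 340/612 nm with 400 µs delay. Background defined with 200 nM unlabeled human IL-8. IC50 by four-parameter logistic fit.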

[2] = target: T1, C-X-C chemokine receptor type 2; experiment: Antagonist activity at human cloned CXCR2 by calcium flux FLIPR assay; type: functional
Method in brief: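 Chem-1 cells carrying cloned human CXCR2 coupled to Gi/o, seeded at 5 × 10⁵ cells/mL and left to adhere overnight in DMEM without G-418. Loaded with half-strength Calcium 3 dye in HBSS/20 mM Hepes pH 7.4/2.5 mM probenecid, with compound in triplicate, 30 min at 37 °C then 30 min at room temperature. Stimulated with human IL-8 (4 nM solution added). Fluorescence 485/525 read every 2 s. IC50 from a four-parameter logistic fit.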

[3] = Half life in iv dosed rat; type: ADME, organism-based; conditions: in vivo
[4] = Oral bioavailability in rat; type: ADME, organism-based; conditions: in vivo
[5] = Stability in human liver microsomes after 10 mins; type: ADME, Microsome; conditions: read-out: Stability
Cytochrome P450 2D6 = Cytochrome P450 2D6 (Homo sapiens, UniProt P10635); experiment: Inhibition of CYP2D6; type: ADME
[6] = Clearance in iv dosed rat; type: ADME, organism-based; conditions: in vivo
Rattus norvegicus [7] = experiment: Reduction of hyperoxia-induced neutrophil accumulation in newborn rat at 10 mg/kg, ip after 7 days; design: scale not given: the % may be the effect or the level left; conditions: route intraperitoneal
[8] = Stability in rat liver microsomes after 10 mins; type: ADME, Microsome; conditions: read-out: Stability
Rattus norvegicus [9] = experiment: Reduction of hyperoxia-induced neutrophil accumulation in newborn rat at 10 mg/kg, ip after 7 days; type: functional; design: scale not given: the % may be the effect or the level left; conditions: route intraperitoneal
Cytochrome P450 1A2 = target: T2, Cytochrome P450 1A2 (Homo sapiens, UniProt P05177); experiment: Inhibition of CYP1A2; type: ADME
T2 sequence (P05177 whole entry): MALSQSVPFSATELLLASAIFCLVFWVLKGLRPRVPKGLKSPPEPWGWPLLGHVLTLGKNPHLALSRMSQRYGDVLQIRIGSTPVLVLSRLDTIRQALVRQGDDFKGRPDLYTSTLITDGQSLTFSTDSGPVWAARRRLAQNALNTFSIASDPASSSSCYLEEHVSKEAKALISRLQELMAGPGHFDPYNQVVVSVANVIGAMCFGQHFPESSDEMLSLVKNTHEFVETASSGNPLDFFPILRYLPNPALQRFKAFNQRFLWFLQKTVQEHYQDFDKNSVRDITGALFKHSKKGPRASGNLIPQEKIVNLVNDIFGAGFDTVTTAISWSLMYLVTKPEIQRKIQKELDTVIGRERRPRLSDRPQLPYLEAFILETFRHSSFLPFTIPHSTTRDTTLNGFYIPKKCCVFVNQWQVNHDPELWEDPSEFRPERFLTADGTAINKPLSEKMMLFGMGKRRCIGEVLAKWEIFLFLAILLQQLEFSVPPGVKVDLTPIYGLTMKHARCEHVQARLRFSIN

Cytochrome P450 3A4 = Cytochrome P450 3A4 (Homo sapiens, UniProt P08684); experiment: Inhibition of CYP3A4; type: ADME
[10] = Plasma protein binding in rat; type: ADME, cell-free; conditions: read-out: PPB
Cytochrome P450 2C9 = Cytochrome P450 2C9 (Homo sapiens, UniProt P11712); experiment: Inhibition of CYP2C9; type: ADME
Cytochrome P450 2C19 = Cytochrome P450 2C19 (Homo sapiens, UniProt P33261); experiment: Inhibition of CYP2C19; type: ADME
Cytochrome P450 2C19, sequence (P33261 whole entry): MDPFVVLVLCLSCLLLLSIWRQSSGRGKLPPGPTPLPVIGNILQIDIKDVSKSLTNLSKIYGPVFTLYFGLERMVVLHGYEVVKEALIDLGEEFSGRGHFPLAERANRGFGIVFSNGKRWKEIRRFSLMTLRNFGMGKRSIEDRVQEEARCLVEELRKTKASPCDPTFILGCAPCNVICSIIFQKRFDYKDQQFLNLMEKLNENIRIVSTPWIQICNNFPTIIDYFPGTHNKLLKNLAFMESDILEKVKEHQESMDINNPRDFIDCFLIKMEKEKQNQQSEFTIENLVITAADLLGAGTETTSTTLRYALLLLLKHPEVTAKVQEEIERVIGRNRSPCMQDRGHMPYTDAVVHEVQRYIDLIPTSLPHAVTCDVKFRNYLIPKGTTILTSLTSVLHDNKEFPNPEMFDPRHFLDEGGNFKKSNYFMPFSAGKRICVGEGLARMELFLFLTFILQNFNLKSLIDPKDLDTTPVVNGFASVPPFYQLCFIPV

Cytochrome P450 3A4, sequence (P08684 whole entry): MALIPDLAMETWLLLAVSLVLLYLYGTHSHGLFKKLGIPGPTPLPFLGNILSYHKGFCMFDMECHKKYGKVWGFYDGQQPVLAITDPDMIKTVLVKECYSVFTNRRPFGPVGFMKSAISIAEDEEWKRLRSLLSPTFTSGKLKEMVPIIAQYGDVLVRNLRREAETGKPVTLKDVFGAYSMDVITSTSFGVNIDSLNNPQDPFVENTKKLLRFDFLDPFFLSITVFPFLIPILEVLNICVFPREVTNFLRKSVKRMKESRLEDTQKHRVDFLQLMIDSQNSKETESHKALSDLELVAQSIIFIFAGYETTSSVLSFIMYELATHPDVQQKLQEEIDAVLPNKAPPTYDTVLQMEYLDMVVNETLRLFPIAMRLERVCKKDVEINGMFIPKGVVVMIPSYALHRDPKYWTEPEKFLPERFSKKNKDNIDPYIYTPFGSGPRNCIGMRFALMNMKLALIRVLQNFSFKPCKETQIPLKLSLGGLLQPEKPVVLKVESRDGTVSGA
Cytochrome P450 2C9, sequence (P11712 whole entry): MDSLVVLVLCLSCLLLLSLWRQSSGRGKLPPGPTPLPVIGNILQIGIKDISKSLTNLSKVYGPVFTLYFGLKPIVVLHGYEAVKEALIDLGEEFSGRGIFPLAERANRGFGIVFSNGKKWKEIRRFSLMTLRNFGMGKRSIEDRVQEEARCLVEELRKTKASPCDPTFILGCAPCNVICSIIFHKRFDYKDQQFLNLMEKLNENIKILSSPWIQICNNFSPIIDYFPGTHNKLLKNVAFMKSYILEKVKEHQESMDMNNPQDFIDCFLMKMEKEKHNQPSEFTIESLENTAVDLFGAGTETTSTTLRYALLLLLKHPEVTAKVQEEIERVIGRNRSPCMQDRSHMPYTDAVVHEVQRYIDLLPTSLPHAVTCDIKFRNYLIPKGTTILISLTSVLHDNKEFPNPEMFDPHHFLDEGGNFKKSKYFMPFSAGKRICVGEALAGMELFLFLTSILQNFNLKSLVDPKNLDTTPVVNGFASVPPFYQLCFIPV
Cytochrome P450 2D6, sequence (P10635 whole entry): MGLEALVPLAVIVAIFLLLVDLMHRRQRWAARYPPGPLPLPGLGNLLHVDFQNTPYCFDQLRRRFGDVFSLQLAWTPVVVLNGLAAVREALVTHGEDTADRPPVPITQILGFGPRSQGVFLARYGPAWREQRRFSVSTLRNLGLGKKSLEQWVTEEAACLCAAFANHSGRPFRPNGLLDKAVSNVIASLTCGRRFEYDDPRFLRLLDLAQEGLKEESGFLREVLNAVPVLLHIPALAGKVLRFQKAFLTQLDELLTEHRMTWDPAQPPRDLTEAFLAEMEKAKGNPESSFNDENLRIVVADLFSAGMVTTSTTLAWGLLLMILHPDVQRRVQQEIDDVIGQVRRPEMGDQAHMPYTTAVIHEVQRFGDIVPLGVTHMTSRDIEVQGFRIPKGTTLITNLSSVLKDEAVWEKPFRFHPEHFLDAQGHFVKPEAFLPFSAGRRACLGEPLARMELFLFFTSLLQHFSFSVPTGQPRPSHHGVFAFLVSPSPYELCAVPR

Row | SMILES | IC50 [1] [nM] | other results
1 | CS(=O)(=O)NC(=O)NCCc1c(-c2ccc(F)cc2)[nH]c2ccc(C#N)cc12 | 640 | 
2 | N#Cc1ccc2[nH]c(-c3ccc(F)cc3)c(CCNC(=O)NS(=O)(=O)c3ccc(F)cc3)c2c1 | 520 | 
3 | N#Cc1ccc2[nH]c(-c3ccc(F)cc3)c(CCCC(=O)NS(=O)(=O)c3ccccc3)c2c1 | 260 | 
4 | CCCCNS(=O)(=O)NC(=O)CCCc1c(-c2ccc(F)cc2)[nH]c2ccc(C#N)cc12 | 1100 | 
5 | CN(C(=O)CCCc1c(-c2ccc(F)cc2)[nH]c2ccc(C#N)cc12)S(C)(=O)=O | > 2000 | 
6 | CCCS(=O)(=O)NC(=O)CCCc1c(-c2ccc(F)cc2)[nH]c2ccc(C#N)cc12 | 1300 | 
7 | COCCNS(=O)(=O)NC(=O)CCCc1c(-c2ccc(F)cc2)[nH]c2ccc(C#N)cc12 | 260 | 
8 | CCN(CC)S(=O)(=O)NC(=O)CCCc1c(-c2ccc(F)cc2)[nH]c2ccc(C#N)cc12 | 1100 | 
9 | N#Cc1ccc2[nH]c(-c3ccc(F)cc3)c(CCCC(=O)NS(=O)(=O)Cc3ccccc3)c2c1 | 1400 | 
10 | N#Cc1ccc2[nH]c(-c3ccc(F)cc3)c(CCCC(=O)NS(=O)(=O)Nc3ccccc3)c2c1 | 880 | 
11 | CS(=O)(=O)NC(=O)NCCc1c(-c2ccc(F)cc2)[nH]c2ccc(Br)cc12 | 250 | IC50 [2]: 90 nM
12 | N#Cc1ccc2[nH]c(-c3ccc(F)cc3)c(CCNC(=O)NS(=O)(=O)c3ccccc3Cl)c2c1 | 400 | 

The next compounds have a lower IC50 [1] than those just listed; values first:

Row | IC50 [1] [nM] | SMILES | other results
13 | 150 | N#Cc1ccc2[nH]c(-c3ccc(F)cc3)c(CCCC(=O)NS(=O)(=O)N3CCOCC3)c2c1 | 
14 | 57 | COc1cc2[nH]c(-c3ccc(F)cc3)c(CCCC(=O)NS(=O)(=O)N(C)C)c2cc1C#N | 
15 | 24 | Cc1cc2[nH]c(-c3ccc(F)cc3)c(CCCC(=O)NS(=O)(=O)N(C)C)c2cc1C#N | 
16 | 120 | O=C(NCCc1c(-c2ccc(F)cc2)[nH]c2ccc(Br)cc12)NS(=O)(=O)c1ccccc1 | IC50 [2]: 4 nM
17 | 140 | N#Cc1ccc2[nH]c(-c3ccc(F)cc3)c(CCNC(=O)NS(=O)(=O)c3ccccc3)c2c1 | 
18 | 220 | CC(C)S(=O)(=O)NC(=O)CCCc1c(-c2ccc(F)cc2)[nH]c2ccc(C#N)cc12 | 
19 | 170 | CS(=O)(=O)NC(=O)CCCc1c(-c2ccc(F)cc2)[nH]c2ccc(Br)cc12 | 
20 | 64 | CCS(=O)(=O)NC(=O)CCCc1c(-c2ccc(F)cc2)[nH]c2ccc(C#N)cc12 | 
21 | 87 | N#Cc1ccc2[nH]c(-c3ccc(F)cc3)c(CCCC(=O)NS(=O)(=O)C(F)(F)F)c2c1 | IC50 [2]: 70 nM
22 | 120 | CNS(=O)(=O)NC(=O)CCCc1c(-c2ccc(F)cc2)[nH]c2ccc(C#N)cc12 | IC50 [2]: 14 nM
23 | 66 | N#Cc1ccc2[nH]c(-c3ccc(F)cc3)c(CCCC(=O)NS(N)(=O)=O)c2c1 | 
24 | 19 | Cc1cc2[nH]c(-c3ccc(F)cc3)c(CCCC(=O)NS(C)(=O)=O)c2cc1C#N | 
25 | 50 | CN(C)S(=O)(=O)NC(=O)CCCc1c(-c2ccc(F)cc2)[nH]c2ccc(C#N)cc12 | half-life [3]: 2.7 h; bioavailability [4]: 107%; remaining at 10 min [5]: 76.8%; IC50 (Cytochrome P450 2D6): > 5000 nM; IC50 [2]: 5 nM; clearance [6]: 3.8 mL/min/kg; Activity (Rattus norvegicus [7]): 50%; remaining at 10 min [8]: 100%; Activity (Rattus norvegicus [9]): 50%; IC50 (Cytochrome P450 1A2): > 5000 nM; IC50 (Cytochrome P450 3A4): > 5000 nM; fraction unbound [10]: < 0.01; IC50 (Cytochrome P450 2C9): 1320 nM; IC50 (Cytochrome P450 2C19): > 5000 nM
26 | 160 | COc1cc2[nH]c(-c3ccc(F)cc3)c(CCCC(=O)NS(C)(=O)=O)c2cc1C#N | 
27 | 72 | CS(=O)(=O)NC(=O)CCCc1c(-c2ccc(F)cc2)[nH]c2ccc(C#N)cc12 | IC50 [2]: 32 nM
